# In the library only some 3.7% were active in any assay of this set; here they are far more common.
# KCNQ1 inh: blocks the human KCNQ1 potassium channel; CHO-K1 KCNQ1, FluxOR thallium flux fluorescence; active compounds read high; B-score at 10 µM; hit rate 1.3% among 310,000; AID 2642;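 active = compounds whose thallium flux B-score, printed positive for inhibition, exceeds three library SD while starting fluorescence stays within three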;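 note: channel opened by potassium depolarization with thallium stimulus after 20 min compound exposure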
# KCNK9 inh-1: human KCNK9 channel inhibition; AID 488922; HEK293 KCNK9, FluxOR thallium flux fluorescence; active compounds read low; Q9NPC2; hit rate 1.2% among 310,000; B-score at 10 µM;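 active = ratio B-score over 3 SD below the library mean, with starting fluorescence within 5 SD of its mean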;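 note: negative B-score means less thallium flux so channel inhibition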
# Target sequence (Q9NPC2 whole entry, looked up): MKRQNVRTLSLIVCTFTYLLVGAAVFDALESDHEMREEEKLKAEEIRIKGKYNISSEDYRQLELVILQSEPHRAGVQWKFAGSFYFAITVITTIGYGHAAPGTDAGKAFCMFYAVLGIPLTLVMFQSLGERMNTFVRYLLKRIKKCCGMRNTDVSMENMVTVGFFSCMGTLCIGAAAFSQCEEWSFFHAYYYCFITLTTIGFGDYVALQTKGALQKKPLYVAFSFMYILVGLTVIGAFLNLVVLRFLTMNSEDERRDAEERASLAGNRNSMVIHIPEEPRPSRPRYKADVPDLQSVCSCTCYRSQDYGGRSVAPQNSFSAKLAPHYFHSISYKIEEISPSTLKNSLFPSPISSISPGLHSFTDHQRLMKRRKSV
# Kir21 block: blocks the mouse Kir2.1 inward-rectifier potassium channel. hit rate 0.85% among 310,000. AID 1672. HEK293-Kir2.1, FluxOR thallium flux fluorescence; active compounds read low. P35561. B-score at 10 µM;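 active = fluorescence ratio B-score at or below minus 3 SD of library scores, with starting-brightness B-score within 2 SD, cut at about -4.2 in these data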;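 note: channel flux triggered by added potassium and thallium sulfate stimulus; B-score of peak minus minimum fluorescence over baseline after thallium stimulus; more negative B-score means stronger Kir2.1 block with less thallium influx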
# Target sequence (P35561 whole entry, looked up): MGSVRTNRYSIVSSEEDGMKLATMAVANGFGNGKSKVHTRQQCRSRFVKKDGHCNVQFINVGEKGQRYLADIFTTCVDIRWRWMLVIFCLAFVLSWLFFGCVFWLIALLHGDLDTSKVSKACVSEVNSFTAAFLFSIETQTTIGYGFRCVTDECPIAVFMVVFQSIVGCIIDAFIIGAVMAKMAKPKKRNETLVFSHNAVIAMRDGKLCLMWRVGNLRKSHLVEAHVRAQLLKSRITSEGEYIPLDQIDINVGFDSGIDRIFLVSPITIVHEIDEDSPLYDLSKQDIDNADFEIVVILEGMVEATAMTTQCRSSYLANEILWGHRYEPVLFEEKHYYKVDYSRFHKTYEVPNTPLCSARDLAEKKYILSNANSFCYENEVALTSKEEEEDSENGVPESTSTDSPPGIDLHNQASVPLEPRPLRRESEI
# KCNQ1 pot: potentiates or activates the human KCNQ1 potassium channel | B-score at 10 µM | hit rate 0.35% among 310,000 | CHO-K1 KCNQ1, thallium flux FluxOR fluorescence; active compounds read high;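 active = fluorescence ratio B-score, a plate-corrected score, at least three library SD, with initial intensity B-score within 5 SD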
#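 assay system = KCNQ1-transfected CHO-K1 cells | medium = assay buffer with matched DMSO | probe or stimulus = depolarizing K+/Tl+ stimulus, K2SO4 and Tl2SO4 each 12.5 mM in 5x stock | dosing = single dose | incubation = dye 90 min, compound 20 min, room temperature | detection = kinetic FluxOR fluorescence, 10 s baseline plus 110 s post-stimulus | evaluation = ratio B score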
# KCNK3 block: human KCNK3 channel inhibition, primary screen; O14649; CHO-KCNK3 thallium flux, FluxOR fluorescence; active compounds read low; B-score at 10 µM; hit rate 0.84% among 340,000;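 active = B-score under library mean minus 4 SD, starting fluorescence ratio at most library mean plus 5 SD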;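 note: more negative B-score means stronger inhibition of thallium flux through KCNK3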
# hERG rescue: hERG (human) protection from proarrhythmic block; Q12809; CHO-hERG, FluxOR thallium flux, dofetilide IC70 present; activation (rescue from dofetilide block), less the hit threshold, % at 10 µM; hit rate 0.51% among 310,000;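 active = activation above the mean of controls blocked by dofetilide plus 5 SD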;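 note: thallium influx through hERG after potassium depolarization seen as dye fluorescence rise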
# hERG ctr: counter-screen for Kir2.1 inhibitors: effect on human hERG; shares compounds with Kir21 block; hit rate 20% among 320; hERG-expressing cells, thallium flux; inhibition, % at 10 µM;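 note: host cells are CHO cells stably expressing hERG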
# KCNK9 inh-2: selectivity of Kir2.1 inhibitors: effect on human KCNK9; shares compounds with Kir21 block; KCNK9-expressing cells, ion flux inhibition; inhibition, % at 10 µM; hit rate 5% among 320; AID 2329
# Kir2-1 patch inh: blocks mouse Kir2.1 current in automated electrophysiology. shares compounds with Kir21 block. Kir2.1 cells, automated patch-clamp current inhibition. hit rate 71% among 320. inhibition, % at 25 µM
# KCNQ1 inh valid: human KCNQ1 channel inhibition, validation assay; shares compounds with KCNQ1 inh; KCNQ1 cell line, FluxOR thallium flux fluorescence; inhibition, % at 10 µM; hit rate 93% among 1,600; AID 588353;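 active = primary screen active, with duplicate mean exceeding buffer control mean plus 3 SD of buffer wells, cut at about 28% in these data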
# CHO KCNQ1 ctr: counter-screen for KCNQ1 inhibitors: effect in parental CHO cells; hit rate 21% among 1,600; fluorescence ratio (Tl flux) at 10 µM; shares compounds with KCNQ1 inh; parental CHO-K1, FluxOR thallium flux fluorescence ratio; active compounds read low; zero means no signal rise above baseline;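 active = mean of duplicate thallium-flux fluorescence ratios in parental host cells more than 5 SD below the buffer control mean, cut at about 0.38 in these data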;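 note: ratio is peak minus minimum fluorescence divided by baseline fluorescence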
# KCNQ1 ephys val: human KCNQ1 inhibition validated by electrophysiology. calls only at 10 µM. shares compounds with KCNQ1 inh. KCNQ1-CHO cells, automated patch clamp current. hit rate 20% among 490;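 active = KCNQ1 current drop exceeding 3 SD of negative control wells, seen in both duplicate runs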;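 note: steady state current during a 2 s step from -80 to +40 mV; negative values mean current inhibition and positive values mean potentiation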
# KCNQ2 inh: rat KCNQ2 inhibition in KCNQ1 inhibitor specificity screen. hit rate 71% among 1,600. KCNQ2 cells, FluxOR thallium flux fluorescence. inhibition, % at 10 µM. shares compounds with KCNQ1 inh. AID 651746;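 active = mean percent inhibition of the KCNQ2 thallium signal more than 5 SD above the buffer-only control wells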;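 note: KCNQ2 expressed in CHO cells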
# KCNQ1 KCNE1 spec: human KCNQ1/KCNE1 inhibition in KCNQ1 specificity screen | shares compounds with KCNQ1 inh | KCNQ1/KCNE1 cells, FluxOR thallium flux fluorescence | inhibition, % at 10 µM | hit rate 77% among 1,600 | AID 652147;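 active = mean percent inhibition of duplicate wells above the buffer-only control mean plus 3 SD of those controls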
# KCNK9 inh conf: human KCNK9 inhibitor confirmation; shares compounds with KCNK9 inh-1; HEK293 KCNK9 cells, FluxOR thallium flux fluorescence; inhibition, % at 10 µM; hit rate 43% among 4,900;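 active = thallium signal inhibited by more than 5 SD of the compound-free buffer control wells, on both duplicate plates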
# Kir21 sel: mouse Kir2.1 off-target activity of KCNK9 modulators. shares compounds with KCNK9 inh-1. Kir2.1 cells, FluxOR thallium flux fluorescence. inhibition, % at 10 µM. hit rate 4% among 4,900. AID 492993;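 active = thallium signal drop more than 5 SD beyond the mean of the no-compound control wells, seen in both duplicate plates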;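 note: signal is fluorescence rise after thallium addition divided by baseline fluorescence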
# HEK293 Tl ctr: second check of KCNK9 modulator effects in non-induced HEK293 cells; shares compounds with KCNK9 inh-1; FluxOR thallium flux; inhibition, % at 10 µM; hit rate 40% among 4,900; AID 492997;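 active = thallium signal drop beyond 5 SD of the untreated control mean, on both duplicate plates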
# KCNK3 inh conf: confirmation of human KCNK3 two-pore domain potassium channel inhibitors; ratio percent of control, % at 10 µM; shares compounds with KCNK3 block; hit rate 99% among 2,400; CHO-KCNK3 thallium flux, FluxOR fluorescence; 0% buffer, 100% carvedilol maximal block;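 active = ratio percent of control, averaged over triplicates, above buffer control mean plus 5 SD, cut at about 64% in these data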;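 note: ratio is the fluorescence rise from min to max over baseline after thallium stimulus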
# KCNK3 noninduced: activity in cells without induced KCNK3 expression | shares compounds with KCNK3 block | non-induced KCNK3 parental cells, FluxOR thallium flux; active compounds read low | thallium flux ratio (lower = more inhibition) at 10 µM | hit rate 40% among 2,400 | AID 651747;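 active = thallium flux ratio, averaged over three wells, more than 5 SD below the buffer control mean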;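 note: host cells are CHO cells without KCNK3 induction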
# A number is an active result; . = inactive; / = not tested or not shown; + = active, no number. Unless noted, the rule behind the calls is not given here.
SMILES,KCNQ1 inh,KCNK9 inh-1,Kir21 block,KCNQ1 pot,KCNK3 block,hERG rescue,KCNQ1 inh valid,CHO KCNQ1 ctr,KCNQ2 inh,KCNQ1 KCNE1 spec,others
Cc1ccccc1N1CCN(C2CCCN(C(=O)c3csc(C(C)C)n3)C2)CC1 (centres undefined),.,.,.,.,.,.,/,/,/,/,KCNK9 inh conf=.;Kir21 sel=.;HEK293 Tl ctr=.
CC12CC3(C)CC(C)(C1)CC(C(=O)NC(=S)NC(C)(C)C)(C2)C3,.,.,.,.,.,.,/,/,/,/,KCNK9 inh conf=.;Kir21 sel=.;HEK293 Tl ctr=.
COc1ccc(COC(=O)CCS(=O)(=O)c2ccc(C)cc2)cc1F,.,.,.,.,.,.,/,/,/,/,
COc1ccccc1NC(=O)CSc1nc2[nH]ncc2c(=O)[nH]1,.,.,.,.,.,.,/,/,/,/,
CCCOc1ccc(Br)cc1CSC(=N)N,9,.,-8.18,.,.,.,100.5,.,78.0%,45.5%,KCNQ1 ephys val=+
Cc1ccc(C(C)C)cc1OCC(=O)NC1CCCCCCC1,9,.,.,.,-10,.,116,.,.,113%,KCNQ1 ephys val=.;KCNK3 inh conf=114;KCNK3 noninduced=.
O=C(NNC(=O)c1ccc(-n2cncn2)c([N+](=O)[O-])c1)c1cccc(Cl)c1,.,.,.,.,.,.,/,/,/,/,
CN(C)S(=O)(=O)c1ccc(Cl)c(NC(=O)COC(=O)CCC2CCCCC2)c1,/,/,/,/,.,/,/,/,/,/,
O=C(CSc1ccc(-c2ccc(Cl)cc2)nn1)N1CCCc2ccccc21,.,.,.,.,.,.,/,/,/,/,KCNK9 inh conf=.;Kir21 sel=.;HEK293 Tl ctr=.
CC(C)(C)n1nnnc1C(c1ccc(Cl)cc1)N1CCCc2ccccc21 (centres undefined),6,-11,.,.,.,.,82,.,88%,85%,KCNK9 inh conf=56%;Kir21 sel=.;HEK293 Tl ctr=42%;KCNK3 inh conf=131;KCNK3 noninduced=0.13
CC1C(=O)N(Cc2ccccc2F)c2ccccc2N1C(=O)c1c(F)cccc1F (centres undefined),15,-7.7,.,.,-9,.,58,.,78%,50%,KCNK3 inh conf=87;KCNK3 noninduced=.
COc1cc(C)ccc1NC(=O)Cc1csc(NC(=O)Nc2ccccc2OC)n1,17,-8.8,.,.,-13,.,115,.,121%,172%,KCNQ1 ephys val=.;KCNK9 inh conf=28%;Kir21 sel=.;HEK293 Tl ctr=24%;KCNK3 inh conf=133;KCNK3 noninduced=.
COc1ccc(CN2CCCC(C(=O)c3ccc4c(c3)OCO4)C2)c(F)c1 (centres undefined),.,.,-6.4,.,.,.,/,/,/,/,hERG ctr=46%;KCNK9 inh-2=.;Kir2-1 patch inh=23%;KCNK9 inh conf=.;Kir21 sel=.;HEK293 Tl ctr=.
Cc1ccc(C)c(NC(=S)N/N=C2\CCc3ccccc32)c1,.,.,.,.,.,.,/,/,/,/,
O=C(N/N=C/c1cccc(Oc2ccccc2)c1)c1cccc(O)c1,.,.,-8.1,.,-13,.,/,/,/,/,hERG ctr=.;KCNK9 inh-2=.;Kir2-1 patch inh=41%;KCNK3 inh conf=131;KCNK3 noninduced=0.12
Cc1cccc(C(=O)Nc2ccc(C(=O)Nc3ccc(O)cc3)cc2)c1,.,.,.,.,.,.,/,/,/,/,
COc1ccc(NC(=S)NCCSc2ccc(Cl)cc2)c(OC)c1,.,.,.,.,.,.,/,/,/,/,
CN(N=Nc1ccc([N+](=O)[O-])cc1)c1ccccc1,.,.,.,.,.,.,/,/,/,/,
CC(C)Nc1nc(NC(C)C)nc(N(C#N)CCOc2ccc(Cl)cc2Cl)n1,14,-7.9,.,.,-12,.,134,0.31,128%,+,KCNK3 inh conf=135;KCNK3 noninduced=0.13
c1ccc(CNc2c3ccccc3nc3ccccc23)cc1,8,.,-8.3,.,.,.,39,.,66%,48%,hERG ctr=70%;KCNK9 inh-2=.;Kir2-1 patch inh=16%
O=C(c1ccco1)N(CCC(c1ccccc1)c1ccco1)Cc1ccco1 (centres undefined),.,-8.2,-6.1,.,.,.,/,/,/,/,hERG ctr=.;KCNK9 inh-2=48%;Kir2-1 patch inh=.;KCNK9 inh conf=40%;Kir21 sel=.;HEK293 Tl ctr=36%
CCOC(=O)c1nnn(CC(=O)NC(=O)Nc2ccc(F)cc2)c1C(=O)OCC,.,.,.,.,.,.,/,/,/,/,
N#CC1=C2N=C(N)c3ccccc3N2C2=C(C(=O)CCC2)C1c1ccccc1F (centres undefined),.,.,.,.,.,.,/,/,/,/,
COc1cccc(C(=O)NNC(=O)c2ccccc2)c1,.,.,.,.,.,.,/,/,/,/,
COc1ccc(CNC(C)C23CC4CC(CC(C4)C2)C3)c(OC)c1OC (centres undefined),.,.,.,.,.,.,/,/,/,/,
Cc1cccc(NC(=O)CSc2nc3ccccc3nc2N2CC(C)OC(C)C2)c1 (centres undefined),8,.,.,.,-11,.,102,.,122%,132%,KCNQ1 ephys val=.;KCNK3 inh conf=114;KCNK3 noninduced=.
Cc1cccc(OCC(=O)Nc2ccccc2N2CCCCC2)c1C,9,-8.4,.,.,.,.,102,.,88%,150%,KCNQ1 ephys val=.;KCNK9 inh conf=54%;Kir21 sel=34%;HEK293 Tl ctr=42%;KCNK3 inh conf=110;KCNK3 noninduced=.
CC(C)(C)c1nc(SCC(=O)c2ccccc2)c2ccccc2n1,9,-9.04,.,.,.,.,84.5,.,.,58.5%,KCNK9 inh conf=46.5%;Kir21 sel=51.0%;HEK293 Tl ctr=47.0%
CSCc1ccc(C(=O)N2CCCC(Nc3ccc(F)cc3)C2)o1 (centres undefined),.,.,-5.7,.,.,.,/,/,/,/,hERG ctr=.;KCNK9 inh-2=.;Kir2-1 patch inh=29%;KCNK9 inh conf=.;Kir21 sel=33%;HEK293 Tl ctr=.

# Source: PubChem
